Experimental data from ChEMBL document CHEMBL1777755, “A new iridoid and effect on the rat aortic vascular smooth muscle cell proliferation of isolated compounds from Buddleja officinalis” (Bioorg Med Chem Lett, 2011).
Calls of active or inactive are those of the source. No cut-off for these calls is given here.

Assays:
VSMC [1] = assay: (§1) Antiproliferative activity against PDGF-BB-induced rat VSMC proliferation at 10 uM after 24 hrs by WST1 (CCK-8) assay; format: functional
Outline: (§2)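 Rat aortic VSMCs were seeded at 4 × 10^4 cells/well and grown 48 h in DMEM with 10% FBS. They were then held 24 h in serum-free medium with compounds (0–50 µM), then stimulated 24 h. The methods footnote gives the stimulus as 5% FBS; the figure legends give 25 ng/mL PDGF-BB. WST-1 was added at 22 h for 2 h, and OD read at 450 nm. AG1295 (1 µM) served as positive control; mean ± SD, n = 4.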

VSMC [2] = assay: (§3) Antiproliferative activity against PDGF-BB-induced rat VSMC proliferation at 50 uM after 24 hrs by WST1 (CCK-8) assay; format: functional; outline: as §2
[3] = Cytotoxicity against PDGF-BB-induced rat VSMC at 50 uM
VSMC [4] = assay: Antiproliferative activity against PDGF-BB-induced rat VSMC proliferation after 24 hrs by WST1 (CCK-8) assay; format: functional; outline: as §2
[5] = Antiproliferative activity against PDGF-BB-induced rat VSMC proliferation at 30 uM after 24 hrs by WST1 (CCK-8) assay; format: functional; outline: as §2
[6] = as §1; format: functional; outline: as §2
[7] = as §3; format: functional; outline: as §2

SMILES | Activity (VSMC [1]) | Activity (VSMC [2]) | Activity [3] | Activity (VSMC [4]) | further results
COc1cc(C(=O)O[C@@H]2C[C@](C)(O)[C@H]3[C@H](O[C@@H]4O[C@H](CO)[C@@H](O)[C@H](O)[C@H]4O)OC=C[C@H]32)ccc1O | inactive | Active | Non-toxic | Dose-dependent effect | 
C[C@@H]1O[C@@H](OC[C@H]2O[C@@H](OCCc3ccc(O)c(O)c3)[C@H](O)[C@@H](O[C@@H]3O[C@@H](C)[C@H](O)[C@@H](O)[C@H]3O)[C@@H]2OC(=O)/C=C/c2ccc(O)c(O)c2)[C@H](O)[C@H](O)[C@H]1O |  | inactive |  |  | 
C[C@@H]1O[C@@H](O[C@@H]2[C@@H](O)[C@H](OCCc3ccc(O)c(O)c3)O[C@H](CO)[C@H]2O)[C@H](O)[C@H](O)[C@H]1O |  | inactive |  |  | 
C[C@@H]1O[C@@H](O[C@@H]2[C@@H](O)[C@H](OCCc3ccc(O)c(O)c3)O[C@H](CO)[C@H]2OC(=O)/C=C/c2ccc(O)c(O)c2)[C@H](O)[C@H](O)[C@H]1O |  | inactive |  |  | 
C[C@H]1O[C@H](O[C@@H]2[C@@H](O)[C@H](OCCc3ccc(O)c(O)c3)O[C@H](CO[C@H]3O[C@@H](CO)[C@H](O)[C@@H](O)[C@@H]3O)[C@H]2OC(=O)/C=C/c2ccc(O)c(O)c2)[C@@H](O)[C@@H](O)[C@@H]1O |  | inactive |  |  | 
OC[C@H]1O[C@@H](OCCc2ccc(O)cc2)[C@H](O)[C@@H](O)[C@@H]1O |  | inactive |  |  | 
OC[C@H]1O[C@@H](OCCc2ccccc2)[C@H](O)[C@@H](O)[C@@H]1O |  | inactive |  |  | 
COc1ccc(-c2cc(=O)c3c(O)cc(O[C@@H]4O[C@H](CO[C@@H]5O[C@@H](C)[C@H](O)[C@@H](O)[C@H]5O)[C@@H](O)[C@H](O)[C@H]4O)cc3o2)cc1 [ACACIIN] | inactive | Active | Non-toxic | Dose-dependent effect | inhibition at 30 µM [5]: 21.2%
O=c1cc(-c2ccc(O)cc2)oc2cc(O)cc(O)c12 [APIGENIN] | inactive |  | Toxic |  | 
C=C[C@](C)(O)CC/C=C(\C)CO[C@@H]1O[C@H](CO)[C@@H](O)[C@H](O)[C@H]1O [BETULALBUSIDES A] | inactive | Active | Non-toxic | Dose-dependent effect | 
CO[C@@H]1C=C2[C@@H]3CC(C)(C)CC[C@]3(CO)[C@@H](O)C[C@@]2(C)[C@]2(C)CC[C@H]3[C@](C)(CO)[C@@H](O[C@@H]4O[C@H](C)[C@H](O)[C@H](O[C@@H]5O[C@H](CO)[C@@H](O[C@@H]6O[C@@H](C)[C@H](O)[C@@H](O)[C@H]6O)[C@H](O)[C@H]5O)[C@H]4O[C@@H]4O[C@H](CO)[C@@H](O)[C@H](O)[C@H]4O)CC[C@]3(C)[C@@H]12 [BUDDLEJASAPONIN IA] |  |  | Toxic |  | 
C[C@H]1O[C@@H](O[C@H]2CC[C@@]3(C)[C@@H](CC[C@]4(C)[C@@H]3C=C[C@]35OC[C@@]6(CCC(C)(C)C[C@H]63)[C@@H](O)C[C@]54C)[C@]2(C)CO)[C@H](O)[C@@H](O[C@@H]2O[C@H](CO)[C@@H](O)[C@H](O)[C@H]2O)[C@H]1O[C@@H]1OC[C@@H](O)[C@H](O)[C@H]1O [BUDDLEJASAPONIN III] |  |  | Toxic |  | 
CO[C@@H]1C=C2[C@@H]3CC(C)(C)CC[C@]3(OC)[C@@H](O)C[C@@]2(C)[C@]2(C)CC[C@H]3[C@](C)(CO)[C@@H](O[C@@H]4O[C@H](C)[C@H](O)[C@H](O[C@@H]5O[C@H](CO)[C@@H](O)[C@H](O)[C@H]5O)[C@H]4O[C@@H]4O[C@H](CO)[C@@H](O)[C@H](O)[C@H]4O)CC[C@]3(C)[C@@H]12 [BUDDLEJASAPONIN IVA] |  |  | Toxic |  | 
C[C@H]1O[C@@H](O[C@H]2CC[C@@]3(C)[C@@H](CC[C@]4(C)[C@@H]3C=C[C@]35OC[C@@]6(CCC(C)(C)C[C@H]63)[C@@H](O)C[C@]54C)[C@]2(C)CO)[C@H](O[C@@H]2O[C@H](CO)[C@@H](O)[C@H](O)[C@H]2O)[C@@H](O[C@@H]2O[C@H](CO)[C@@H](O)[C@H](O)[C@H]2O)[C@H]1O [BUDDLEJASAPONIN IV] |  |  | Toxic |  | 
C[C@@H]1O[C@@H](O[C@H]2[C@H](O)[C@@H](O)[C@H](O[C@H]3[C@@H](O)[C@@H](C)O[C@@H](O[C@H]4CC[C@@]5(C)[C@@H](CC[C@]6(C)[C@@H]5C=C[C@]57OC[C@@]8(CCC(C)(C)C[C@H]85)[C@@H](O)C[C@]76C)[C@]4(C)CO)[C@@H]3O[C@@H]3O[C@H](CO)[C@@H](O)[C@H](O)[C@H]3O)O[C@@H]2CO)[C@H](O)[C@H](O)[C@H]1O [BUDDLEJASAPONIN I] |  |  | Toxic |  | 
COc1ccc(/C=C/C(=O)O[C@@H]2[C@@H](OC(C)=O)[C@@H](O)[C@H](O[C@H]3[C@@H]4C=CO[C@@H](O[C@@H]5O[C@H](CO)[C@@H](O)[C@H](O)[C@H]5O)[C@@H]4[C@@]4(CO)O[C@@H]34)O[C@H]2C)cc1 [BUDDLEJOSIDE A4] | inactive | Active | Non-toxic | Dose-dependent effect | 
C[C@@H]1O[C@@H](OC[C@H]2O[C@@H](Oc3cc(O)c4c(=O)cc(-c5ccc(O)cc5)oc4c3)[C@H](O)[C@@H](O)[C@@H]2O)[C@H](O)[C@H](O)[C@H]1O [ISORHOIFOLIN] | inactive | Active | Non-toxic | Dose-dependent effect | inhibition at 30 µM [5]: 22.6%
CO[C@H]1[C@@H]2C=CO[C@@H](O[C@@H]3O[C@H](CO)[C@@H](O)[C@H](O)[C@H]3O)[C@@H]2[C@@]2(CO)O[C@@H]12 [METHYLCATALPOL] |  | Active | Non-toxic | Dose-dependent effect | 
CO[C@H]1[C@@H]2C[C@@H]3OC[C@](O)([C@H]2[C@H](O[C@@H]2O[C@H](CO)[C@@H](O)[C@H](O)[C@H]2O)O3)[C@@H]1O [METHYLSCUTELLOSIDE] |  |  | Non-toxic | Dose-dependent effect | inhibition at 10 µM [6]: 39.1%; inhibition at 30 µM [5]: 42%; inhibition at 50 µM [7]: 79.6%
CO[C@@H]1C=C2[C@@H]3CC(C)(C)CC[C@]3(CO)CC[C@@]2(C)[C@]2(C)CC[C@H]3[C@](C)(CO)[C@@H](O[C@@H]4O[C@H](C)[C@H](O)[C@H](O[C@@H]5O[C@H](CO)[C@@H](O[C@@H]6O[C@@H](C)[C@H](O)[C@@H](O)[C@H]6O)[C@H](O)[C@H]5O)[C@H]4O[C@@H]4O[C@H](CO)[C@@H](O)[C@H](O)[C@H]4O)CC[C@]3(C)[C@@H]12 [MIMENGOSIDE B] |  |  | Toxic |  | 
